Published values from different studies.
Target: NUAK family SNF1-like kinase 1 (NUAK1, Homo sapiens, UniProt O60285)
Residues used in one study (O60285 1-661): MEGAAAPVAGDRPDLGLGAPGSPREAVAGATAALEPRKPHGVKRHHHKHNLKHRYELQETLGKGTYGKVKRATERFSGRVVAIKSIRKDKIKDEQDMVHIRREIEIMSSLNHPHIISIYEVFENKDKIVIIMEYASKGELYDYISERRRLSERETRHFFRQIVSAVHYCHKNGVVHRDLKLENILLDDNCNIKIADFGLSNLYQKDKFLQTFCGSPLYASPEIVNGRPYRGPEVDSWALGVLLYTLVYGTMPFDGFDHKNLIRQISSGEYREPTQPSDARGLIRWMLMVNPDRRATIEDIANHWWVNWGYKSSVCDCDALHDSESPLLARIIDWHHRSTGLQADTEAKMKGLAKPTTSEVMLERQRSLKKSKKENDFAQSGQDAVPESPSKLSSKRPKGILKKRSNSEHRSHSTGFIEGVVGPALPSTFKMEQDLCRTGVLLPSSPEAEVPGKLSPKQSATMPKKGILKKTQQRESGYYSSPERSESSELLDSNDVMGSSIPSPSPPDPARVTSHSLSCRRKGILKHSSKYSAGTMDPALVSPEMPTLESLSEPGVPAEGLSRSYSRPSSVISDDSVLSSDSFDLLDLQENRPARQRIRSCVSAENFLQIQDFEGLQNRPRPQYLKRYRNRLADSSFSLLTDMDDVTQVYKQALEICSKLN

C[C@H]1CC[C@H](n2c3cnccc3c3cnc(Nc4ccc5c(n4)CCN(C(=O)CO)C5)nc32)CC1  remaining signal (cell-free assay; 1 µM): 72%
C1=C/COCc2cc(ccc2OCCN2CCCC2)Nc2nccc(n2)-c2cccc(c2)COC/1  remaining signal (cell-free assay; 0.1 µM): 39%
CCCCC(=O)Nc1ccc(-c2ccc3ncn(CCC)c(=O)c3c2)cn1  remaining binding (binding, competition with immobilised ligand; 0.5 µM): 73%
CC(C)S(=O)(=O)c1ccc2nccc(Nc3ccc4sc(C5CCCC5)nc4c3)c2c1  activity vs control (enzyme activity, inhibitor; 1 µM): 108%
C=CC(=O)N1CCC([C@@H]2CCNc3c(C(N)=O)c(-c4ccc(Oc5ccccc5)cc4)nn32)CC1  inhibition (enzyme activity, inhibitor; 1 µM): 2%
COc1ccc2[nH]c3c4[nH]c5ccc(OC)cc5c4c4c(c3c2c1)C(=O)NC4=O  remaining binding (binding; 1 µM): 25%
C#Cc1cc(-c2cc(Nc3nc(N[C@@H](C)c4ccc(F)cn4)ncc3Cl)n[nH]2)ccc1C=O  inhibition (enzyme activity, inhibitor; 0.2 µM): 17.1%
C=CC(=O)N1CCC[C@@H](n2nc(-c3ccc(Oc4ccccc4)cc3)c3c(N)ncnc32)C1  inhibition (enzyme activity, inhibitor; 1 µM): 10%
